From ChEMBL document CHEMBL1141088, “A new pyridazine series of GABAA alpha5 ligands” (J Med Chem, 2005)

What was measured:
[1] = molecular target: T1, GABA-A receptor; alpha-5/beta-3/gamma-2 (Homo sapiens, UniProt P18507+P28472+P31644); assay: Displacement of [3H]-Ro- 15-1788 binding from human recombinant Gamma-aminobutyric acid A receptor alpha-5-beta-3-gamma-2 expressed in mouse fibroblast L(tk-) cells (30 min at 24 degrees C, pH 7.4); assay type: cell-based
T1 sequence (P18507 whole entry): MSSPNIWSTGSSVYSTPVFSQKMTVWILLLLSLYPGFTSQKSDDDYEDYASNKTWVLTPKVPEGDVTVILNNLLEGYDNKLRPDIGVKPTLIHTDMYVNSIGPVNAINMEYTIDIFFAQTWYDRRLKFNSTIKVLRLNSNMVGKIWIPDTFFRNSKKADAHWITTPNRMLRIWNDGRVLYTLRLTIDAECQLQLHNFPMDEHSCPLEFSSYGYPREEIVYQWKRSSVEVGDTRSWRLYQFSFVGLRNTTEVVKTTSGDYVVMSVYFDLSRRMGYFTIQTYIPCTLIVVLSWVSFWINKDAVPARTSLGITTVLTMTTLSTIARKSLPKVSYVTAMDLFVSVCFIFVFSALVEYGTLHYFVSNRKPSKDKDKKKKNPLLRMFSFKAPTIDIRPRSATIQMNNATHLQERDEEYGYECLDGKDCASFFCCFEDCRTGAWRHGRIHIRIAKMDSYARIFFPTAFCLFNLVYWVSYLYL
T1 sequence (P28472 whole entry): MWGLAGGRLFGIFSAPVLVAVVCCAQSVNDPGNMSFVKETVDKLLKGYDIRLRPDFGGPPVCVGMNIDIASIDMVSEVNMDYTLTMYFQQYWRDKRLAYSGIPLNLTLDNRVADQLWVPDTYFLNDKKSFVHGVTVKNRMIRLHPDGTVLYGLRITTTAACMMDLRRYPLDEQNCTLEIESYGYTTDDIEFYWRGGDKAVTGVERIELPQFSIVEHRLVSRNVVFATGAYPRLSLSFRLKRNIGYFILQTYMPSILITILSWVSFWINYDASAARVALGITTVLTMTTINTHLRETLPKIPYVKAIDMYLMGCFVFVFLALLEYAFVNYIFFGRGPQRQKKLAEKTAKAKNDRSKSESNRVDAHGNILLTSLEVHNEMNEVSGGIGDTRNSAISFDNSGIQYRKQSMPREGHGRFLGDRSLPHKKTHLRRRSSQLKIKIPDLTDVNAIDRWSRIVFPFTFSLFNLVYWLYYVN
T1 sequence (P31644 whole entry): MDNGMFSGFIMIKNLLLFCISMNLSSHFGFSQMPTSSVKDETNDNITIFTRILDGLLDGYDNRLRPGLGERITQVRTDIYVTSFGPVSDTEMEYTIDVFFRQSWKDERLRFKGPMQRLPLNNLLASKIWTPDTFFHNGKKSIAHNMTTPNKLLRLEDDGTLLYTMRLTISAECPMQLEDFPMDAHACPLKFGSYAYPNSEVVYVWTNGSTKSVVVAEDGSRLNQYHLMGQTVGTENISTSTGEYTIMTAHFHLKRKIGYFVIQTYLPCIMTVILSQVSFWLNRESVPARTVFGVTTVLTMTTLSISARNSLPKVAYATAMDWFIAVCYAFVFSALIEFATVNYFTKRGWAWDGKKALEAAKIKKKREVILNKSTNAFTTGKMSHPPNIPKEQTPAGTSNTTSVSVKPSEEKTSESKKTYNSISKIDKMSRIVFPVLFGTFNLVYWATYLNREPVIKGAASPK
How it was run: (§1)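 Membranes from L(tk-) cells stably expressing human α1, α3 or α5 β3γ2 in 50 mM Tris pH 7.4. [3H]Ro15-1788 at 1.8 nM final, 30 min at 24 °C. Nonspecific binding set with 10 µM flunitrazepam, total binding in 0.1% DMSO. Filtration, scintillation counting. Ki is mean ± SEM of ≥3 independent determinations.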

[2] = molecular target: T2, GABA-A receptor; alpha-1/beta-3/gamma-2 (Homo sapiens, UniProt P14867+P18507+P28472); assay: Displacement of [3H]-Ro- 15-1788 binding from human recombinant Gamma-aminobutyric acid A receptor alpha-1-beta-3-gamma-2 expressed in mouse fibroblast L(tk-) cells (30 min at 24 degrees C, pH 7.4); assay type: cell-based; how it was run: as §1
T2 sequence (P14867 whole entry): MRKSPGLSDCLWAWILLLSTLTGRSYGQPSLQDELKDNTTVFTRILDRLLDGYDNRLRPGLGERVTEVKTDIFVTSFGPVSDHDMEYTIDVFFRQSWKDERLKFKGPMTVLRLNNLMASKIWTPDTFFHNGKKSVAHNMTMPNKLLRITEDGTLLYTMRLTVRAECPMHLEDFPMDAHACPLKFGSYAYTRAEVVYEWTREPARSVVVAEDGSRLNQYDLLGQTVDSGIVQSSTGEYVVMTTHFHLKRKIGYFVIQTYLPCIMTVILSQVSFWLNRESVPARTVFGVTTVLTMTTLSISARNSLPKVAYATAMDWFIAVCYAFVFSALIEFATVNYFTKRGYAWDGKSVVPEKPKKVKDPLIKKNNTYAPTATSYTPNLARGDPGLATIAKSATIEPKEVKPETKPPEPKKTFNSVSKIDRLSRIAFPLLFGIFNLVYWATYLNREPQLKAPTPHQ
T2 sequence (P18507 whole entry): T1 sequence (P18507 whole entry)
T2 sequence (P28472 whole entry): T1 sequence (P28472 whole entry)

[3] = molecular target: T3, GABA-A receptor; alpha-3/beta-3/gamma-2 (Homo sapiens, UniProt P18507+P28472+P34903); assay: Displacement of [3H]-Ro- 15-1788 binding from human recombinant Gamma-aminobutyric acid A receptor alpha-3-beta-3-gamma-2 expressed in mouse fibroblast L(tk-) cells (30 min at 24 degrees C, pH 7.4); assay type: cell-based; how it was run: as §1
T3 sequence (P18507 whole entry): T1 sequence (P18507 whole entry)
T3 sequence (P28472 whole entry): T1 sequence (P28472 whole entry)
T3 sequence (P34903 whole entry): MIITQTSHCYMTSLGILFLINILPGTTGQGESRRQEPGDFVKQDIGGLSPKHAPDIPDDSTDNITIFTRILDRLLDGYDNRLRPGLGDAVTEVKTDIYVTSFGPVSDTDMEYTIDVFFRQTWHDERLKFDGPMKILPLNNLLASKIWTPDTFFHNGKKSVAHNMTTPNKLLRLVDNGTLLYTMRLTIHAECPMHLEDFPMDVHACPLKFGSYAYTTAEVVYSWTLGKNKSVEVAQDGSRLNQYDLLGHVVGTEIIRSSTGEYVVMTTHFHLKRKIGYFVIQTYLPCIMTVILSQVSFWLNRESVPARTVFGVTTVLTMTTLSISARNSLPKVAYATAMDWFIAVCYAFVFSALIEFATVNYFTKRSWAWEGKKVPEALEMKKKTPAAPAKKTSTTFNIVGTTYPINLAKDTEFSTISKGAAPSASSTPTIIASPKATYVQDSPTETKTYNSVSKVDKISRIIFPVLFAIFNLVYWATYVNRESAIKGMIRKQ

[4] = molecular target: T4, GABA-A receptor; alpha-3/beta-3/gamma-2 (Homo sapiens) (UniProt P18507+P28472+P34903); assay: Efficacy at GABAA alpha-3-beta-3-gamma-2 receptor expressed in mouse fibroblast L(tk-) cells measured at 300 nM derived from at least three plates/day screened over a minimum of 2 days; assay type: functional, cell-based
How it was run: (§2)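 FRET membrane-potential (VIPR) assay in L(tk-) cells with receptor expression induced 24 h by 1 µM dexamethasone. Dye-loaded 30 min in low-Cl- HEPES buffer pH 7.4: 4 µM CC2-DMPE, 1 µM DiSBAC2(3), 0.5 mM tartrazine. Basal read 8 s, compound at 300 nM, half-maximal GABA 22 s later, 1 Hz reads. Background-subtracted 460/580 nm ratio, normalized to DMCM as -100%.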

[5] = molecular target: T5, GABA-A receptor; alpha-5/beta-3/gamma-2 (Homo sapiens) (UniProt P18507+P28472+P31644); assay: Efficacy at GABAA alpha-5-beta-3-gamma-2 receptor expressed in mouse fibroblast L(tk-) cells measured at 300 nM derived from at least three plates/day screened over a minimum of 2 days; assay type: functional, cell-based; how it was run: as §2
[6] = molecular target: T5, GABA-A receptor; alpha-5/beta-3/gamma-2 (Homo sapiens); assay: Efficacy for GABA-A alpha-5-beta-3-gamma-2 receptor expressed in mouse fibroblast L(tk-) cells at 300 nM derived from at least three plates/day screened over a minimum of 2 days; assay type: functional, cell-based; how it was run: as §2
[7] = molecular target: T4, GABA-A receptor; alpha-3/beta-3/gamma-2 (Homo sapiens); assay: Efficacy for GABA-A alpha-3-beta-3-gamma-2 receptor expressed in mouse fibroblast L(tk-) cells at 300 nM derived from at least three plates/day screened over a minimum of 2 days; assay type: functional, cell-based; how it was run: as §2

Ki [1] | Ki [2] | Ki [3] | Efficacy [4] | Efficacy [5] | Efficacy [6] | Efficacy [7] | Compound
27 nM | 49 nM | 113 nM | 3 | -26 | – | – | CNc1cc(-c2cccc(Br)c2)cnn1
54 nM | – | 205 nM | 42 | -18 | – | – | COc1cc(-c2cccc(Br)c2)cnn1
13 nM | – | 41 nM | 32 | – | -15 | – | N#Cc1cccc(-c2cnnc(-c3ccc(F)c(F)c3)c2)c1
63 nM | – | 302 nM | 32 | – | – | – | Brc1cccc(-c2cnnc(OCc3ccccc3)c2)c1
17 nM | – | 23 nM | – | -57 | – | – | N#Cc1cccc(-c2cnnc(-c3ccc(F)cc3F)c2)c1
51 nM | 55 nM | 120 nM | -49 | -62 | – | – | CN(C)c1cc(-c2cccc(Br)c2)cnn1
12 nM | 154 nM | 64 nM | – | – | 27 | – | COC(=O)c1c(-c2ccccc2)cnnc1-c1ccccc1
1.6 nM | 1.3 nM | 3.1 nM | -49 | -62 | – | – | c1ccc(-c2cc(-c3ccnc(-c4ccncc4)n3)cnn2)cc1
36 nM | – | 72 nM | 19 | -9 | – | – | CCOc1cc(-c2cccc(C#N)c2)cnn1
11 nM | – | 29 nM | -7 | -48 | – | – | COC(=O)c1cccc(-c2cnnc(-c3ccccc3)c2)c1
3.4 nM | – | 7.9 nM | -17 | -31 | – | – | N#Cc1cccc(-c2cnnc(-c3ccccc3F)c2)c1
323 nM | – | 440 nM | – | – | – | – | N#Cc1ccccc1-c1cnnc(-c2ccccc2)c1
12 nM | 88 nM | 45 nM | -44 | -39 | – | – | COC(=O)c1sccc1-c1cnnc(-c2ccccc2)c1
3.8 nM | 3.5 nM | 7.3 nM | 2 | -12 | – | – | CCNc1cc(-c2cccc(Br)c2)cnn1
8.4 nM | 12 nM | 27 nM | 22 | 18 | – | – | CC(C)Oc1cccc(-c2cnnc(-c3ccccc3)c2)c1
19 nM | – | 51 nM | 66 | 14 | – | – | Brc1cccc(-c2cnnc(NCc3ccccc3)c2)c1
33 nM | – | 79 nM | 8 | -29 | – | – | CCNc1cc(-c2cccc(C#N)c2)cnn1
4 nM | – | 7.2 nM | 3.6 | 0 | – | – | N#Cc1cccc(-c2cnnc(-c3cccc(F)c3)c2)c1
> 666 nM | > 666 nM | > 666 nM | – | – | – | – | N#Cc1cccc(-c2cc(-c3ccccc3)cnn2)c1
12 nM | – | 41 nM | 13 | -31 | – | – | c1ccc(-c2cc(-c3cccc(-n4cnnc4)c3)cnn2)cc1
5.7 nM | 8.6 nM | 19 nM | 39 | 4 | – | – | CCOc1cc(-c2cccc(Br)c2)cnn1
7.2 nM | 7.3 nM | 22 nM | 25 | 14 | – | – | CC(C)Nc1cc(-c2cccc(Br)c2)cnn1
8.8 nM | 8.5 nM | 10.4 nM | 43 | -5 | – | – | Cn1ncnc1COc1cccc(-c2cnnc(-c3ccccc3)c2)c1
7.9 nM | 7.5 nM | 15 nM | – | -2 | – | -2 | Brc1cccc(-c2cnnc(-c3ccccc3)c2)c1
56 nM | 27 nM | 81 nM | 49 | 45 | – | – | N#Cc1ccc(-c2cnnc(-c3ccccc3)c2)cc1
14 nM | – | 26 nM | – | – | – | – | N#Cc1cccc(-c2cnnc(-c3ccc(F)cc3)c2)c1
36 nM | 26 nM | 60 nM | 28 | 12 | – | – | CC(C)Oc1cc(-c2cccc(Br)c2)cnn1
6.1 nM | – | 15 nM | 59 | 17 | – | – | N#Cc1cccc(-c2cnnc(NCc3ccccc3)c2)c1
29 nM | 36 nM | 45 nM | -20 | -14 | – | – | c1ccc(-c2cnnc(-c3ccccc3)c2)cc1
17 nM | – | 60 nM | 60 | – | – | – | N#Cc1cccc(-c2cnnc(OCc3ccccc3)c2)c1
